Measurements published in ChEMBL document CHEMBL3352138, “Synthesis of novel 1,2,4-triazoles, triazolothiadiazines and triazolothiadiazoles as potential anticancer agents” (Eur J Med Chem, 2014).
pIC50: −log10 of the molar value.

What was measured:
Format in all cases: functional, cell-based
[1] = tested on: HepG2; experiment: Cytotoxicity against human HepG2 cells after 24 hrs by SRB assay; conditions: HepG2, 24 h
Outline: (§1)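 Monolayer cultures kept in RPMI-1640 with 5% heat-inactivated FBS, 2 mM glutamine, penicillin 100 U/mL and streptomycin, at 37 °C in humidified 5% CO₂. Exponentially growing cells were obtained by plating 1.5×10^5 cells/mL and incubating 24 h before treatment. Vehicle controls received DMSO at 0.5%, the maximum used in each assay.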

[2] = Cytotoxicity against human HONE1 cells after 24 hrs by SRB assay; conditions: HONE1, 24 h; outline: as §1
[3] = Cytotoxicity against human MCF cells after 24 hrs by SRB assay; outline: as §1
[4] = tested on: NUGC; experiment: Cytotoxicity against human NUGC cells after 24 hrs by SRB assay; outline: as §1
[5] = Cytotoxicity against human DLD1 cells after 24 hrs by SRB assay; conditions: DLD-1, 24 h; outline: as §1
[6] = Cytotoxicity against human HA22T cells after 24 hrs by SRB assay; outline: as §1
[7] = Cytotoxicity against human WI38 cells after 24 hrs by SRB assay; conditions: WI-38, 24 h
Outline: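 Normal fibroblasts were grown as monolayer in RPMI-1640 with 5% heat-inactivated FBS, 2 mM glutamine, penicillin 100 U/mL and streptomycin, at 37 °C in humidified 5% CO₂. Untreated control cells were exposed to the maximum DMSO vehicle concentration (0.5%) used in each assay.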

Structure (SMILES) | pIC50 [1] | pIC50 [2] | pIC50 [3] | pIC50 [4] | pIC50 [5] | pIC50 [6] | pIC50 [7]
c1ccc(-c2nn3c(-c4ccncc4)nnc3s2)cc1 | 5.86 | 5.62 | 5.81 | 5.89 | 5.47 | 5.90 | –
Clc1ccccc1-c1nn2c(-c3ccncc3)nnc2s1 | 5.88 | 5.93 | 5.66 | 5.49 | 5.57 | 5.90 | –
Clc1ccc(-c2nn3c(-c4ccncc4)nnc3s2)c(Cl)c1 | 5.64 | 5.93 | 5.49 | 5.67 | 5.93 | 5.51 | –
c1ccc(C2=Nn3c(nnc3-c3ccncc3)SC2)cc1 | 6.33 | 6.96 | 7.10 | 7.23 | 5.63 | 6.91 | –
Clc1ccc(-c2nn3c(-c4ccncc4)nnc3s2)cc1 | 5.91 | 6.31 | 5.79 | 7.60 | 7.31 | 6.92 | –
CC(=O)Nn1c(S)nnc1-c1ccncc1 | 7.28 | 5.93 | 5.68 | 7.36 | 7.38 | 6.78 | –
O=C(Nn1c(S)nnc1-c1ccncc1)c1ccc([N+](=O)[O-])cc1 | 7.05 | 5.64 | 5.96 | 6.44 | 6.58 | 5.95 | –
Brc1ccc(C2=Nn3c(nnc3-c3ccncc3)SC2)cc1 | 5.64 | 5.75 | 5.64 | 5.60 | 5.62 | 5.69 | –
Cc1nn2c(-c3ccncc3)nnc2s1 | 5.56 | 5.97 | 6.66 | 5.66 | 5.48 | 5.76 | 6.19
S=C(Nc1ccc(Cl)cc1)Nn1c(S)nnc1-c1ccncc1 | 5.69 | 5.91 | 5.49 | 5.67 | 5.65 | 5.70 | 5.66
COc1ccc(NC(=S)Nn2c(S)nnc2-c2ccncc2)cc1 | 5.89 | 5.64 | 5.78 | 5.74 | 5.64 | 5.63 | –
Cc1ccc(NC(=S)Nn2c(S)nnc2-c2ccncc2)cc1 | 5.91 | 5.89 | 5.66 | 5.56 | 5.67 | 5.62 | –
S=C(Nc1ccc(Br)cc1)Nn1c(S)nnc1-c1ccncc1 | 5.56 | 5.77 | 5.80 | 5.48 | 5.49 | 5.50 | 5.89
Clc1ccc(Nc2nn3c(-c4ccncc4)nnc3s2)cc1 | 5.70 | 5.64 | 5.90 | 5.89 | 5.49 | 5.51 | –
COc1ccc(Nc2nn3c(-c4ccncc4)nnc3s2)cc1 | 6.48 | 5.65 | 6.67 | 7.25 | 6.89 | 6.55 | –
Cc1ccc(Nc2nn3c(-c4ccncc4)nnc3s2)cc1 | 6.51 | 5.48 | 6.92 | 6.27 | 5.86 | 6.56 | 6.32
Brc1ccc(Nc2nn3c(-c4ccncc4)nnc3s2)cc1 | 6.89 | 5.65 | 6.64 | 6.87 | 6.49 | 6.11 | –
N#CN=C(NCCCCCCOc1ccc(Cl)cc1)Nc1ccncc1 [CHS-828] | – | 7.82 | 7.74 | – | – | – | –
